Measurements reported in ChEMBL document CHEMBL1153730, “Bioactive constituents of the stem bark of Beilschmiedia zenkeri” (J Nat Prod, 2009).
In brackets after ≈: the same amount, converted by molar mass. Activity calls are given as the source filed them. The calls are words filed in the database; no cut-off is given here.

Columns and labels:
Pseudomonas agarici = assay: Antibacterial activity against Pseudomonas agarici by agar well diffusion method; type: functional
How it was run: (§1)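 Agar well diffusion on pure compounds, with the value reported as MIC. Ampicillin was the positive control for B. subtilis and gentamicin for P. agarici.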

Bacillus subtilis = assay: Antibacterial activity against Bacillus subtilis by agar well diffusion method; type: functional; how it was run: as §1
Streptococcus minor = assay: Antibacterial activity against Streptococcus minor by agar well diffusion method; type: functional
How it was run: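 Agar well diffusion run on extracts and pure compounds, following earlier reports. Ampicillin served as the positive control for this strain. Activity was reported as MIC (µM).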

Plasmodium falciparum = assay: Antiplasmodial activity against chloroquine-resistant Plasmodium falciparum W2 rings after 48 hrs by FACS analysis; type: functional, organism-based; conditions: W2, 48 h

Row | Compound | Activity (Pseudomonas agarici) | Activity (Bacillus subtilis) | Activity (Streptococcus minor) | IC50 (Plasmodium falciparum) | MIC (Pseudomonas agarici) | MIC (Bacillus subtilis) | MIC (Streptococcus minor)
1 | O=C(/C=C/c1ccccc1)NCCc1ccc2c(c1)OCO2 | inactive | inactive | inactive |  |  |  | 
2 | CCCCCCCCCCCCCCC(=O)OC[C@@H](O)CO | inactive | inactive | inactive |  |  |  | 
3 | COc1cc(O)c2c(c1OC)OC(c1ccccc1)CC2=O (stereo not given) | inactive | inactive | inactive | 9.3 µM |  |  | 
4 | CC(C)CNC(=O)/C=C/C=C/CCCCCC/C=C/c1ccc2c(c1)OCO2 [GUINEENSINE] |  |  | inactive | 3.7 µM | 81.5 µM (≈ 31.3 µg/mL) | 163 µM (≈ 62.5 µg/mL) | 
5 | COc1cc2c(c(OC)c1OC)[C@H](O)C[C@@H](c1ccccc1)O2 | inactive | inactive | inactive |  |  |  | 
6 | COc1cc2c(c(OC)c1OC)[C@H](O[C@@H]1C[C@@H](c3ccccc3)Oc3cc(OC)c(OC)c(OC)c31)C[C@@H](c1ccccc1)O2 | inactive | inactive | inactive |  |  |  | 
7 | C=C(C)[C@@H]1CC[C@]2(C(=O)O)CC[C@]3(C)[C@H](CC[C@@H]4[C@@]5(C)CC[C@H](O)C(C)(C)[C@@H]5CC[C@]43C)[C@@H]12 [BETULINIC ACID] | inactive | inactive | inactive | 5.2 µM |  |  | 
8 | COc1cc2c(c(OC)c1OC)[C@H](OC)C[C@@H](c1ccccc1)O2 | inactive | inactive | inactive |  |  |  | 
9 | COc1cc2c(c(O)c1OC)[C@H](O[C@@H]1C[C@@H](c3ccccc3)Oc3cc(OC)c(OC)c(OC)c31)C[C@@H](c1ccccc1)O2 [BEILSCHMIEFLAVONOID B] | inactive | inactive |  |  |  |  | 198 µM (≈ 119 µg/mL)
